Reference: ChEMBL document CHEMBL1139340, “Synthesis, radiosynthesis, and biological evaluation of carbon-11 and fluorine-18 labeled reboxetine analogues: potential positron emission tomography radioligands for in vivo imaging of the norepinephrine transporter” (J Med Chem, 2009)

Key:
[1] = Ratio of drug uptake in thalamus to caudate of anesthetized rhesus monkey at 15 to 20 mCi pretreated with 0.125 mg/kg desipramine by microPET; format: ADME, organism-based, Macaca mulatta; parameters: dose 0.125 mg/kg; conditions: in vivo
In short: (§1)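 Anesthetized adult male rhesus monkeys imaged on a microPET P4 system after injection of 15–20 mCi of the 11C-labeled radioligand. Desipramine was given 40 min before radiotracer injection. Emission data were collected continuously for 125 min and binned. ROIs were drawn manually on anatomical landmarks in the reconstructed images. The ratio of region-of-interest to caudate uptake was taken from time-activity curves at 85 min postinjection.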

[2] = Ratio of drug uptake in midbrain to caudate of anesthetized rhesus monkey at 15 to 20 mCi after 85 mins postinjection by microPET; format: ADME, organism-based, Macaca mulatta; conditions: in vivo
In short: (§2)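 Anesthetized adult male rhesus monkeys given 15–20 mCi of the ¹¹C tracer, alone or after desipramine (0.125 or 0.25 mg/kg) 40 min beforehand. MicroPET emission collected continuously for 125 min and binned. ROIs drawn manually on anatomical landmarks to give time-activity curves. Region-to-caudate uptake ratio taken at 85 min postinjection.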

Spleen [3] = test: Biodistribution in Sprague-Dawley rat spleen at 300 uCi, iv after 30 mins; format: ADME, organism-based; conditions: in vivo, 0.5 h
Brain [4] = test: Biodistribution in Sprague-Dawley rat brain at 300 uCi, iv after 60 mins; format: ADME, organism-based; conditions: in vivo, 1 h
Pancreas [5] = test: Biodistribution in Sprague-Dawley rat pancreas at 300 uCi, iv after 30 mins; format: ADME, organism-based; conditions: in vivo, 0.5 h
[6] = Ratio of drug uptake in cerebellum to caudate of anesthetized rhesus monkey at 15 to 20 mCi pretreated with 0.125 mg/kg desipramine by microPET; format: ADME, organism-based, Macaca mulatta; parameters: dose 0.125 mg/kg; conditions: in vivo; in short: as §1
Liver [7] = test: Biodistribution in Sprague-Dawley rat liver at 300 uCi, iv after 5 mins; format: ADME, organism-based; conditions: in vivo
Bone [8] = test: Biodistribution in Sprague-Dawley rat bone at 300 uCi, iv after 30 mins; format: ADME, organism-based, Bone element; conditions: in vivo, 0.5 h
Lung [9] = test: Biodistribution in Sprague-Dawley rat lung at 300 uCi, iv after 15 mins; format: ADME, organism-based; conditions: in vivo, 0.25 h
Kidney [10] = test: Biodistribution in Sprague-Dawley rat kidney at 300 uCi, iv after 60 mins; format: ADME, organism-based; conditions: in vivo, 1 h
Muscle tissue [11] = test: Biodistribution in Sprague-Dawley rat muscle at 300 uCi, iv after 15 mins; format: ADME, organism-based; conditions: in vivo, 0.25 h
[12] = Ratio of drug uptake in pons to caudate of awaken rhesus monkey at 15 to 20 mCi after by PET method; format: ADME, Macaca mulatta; conditions: in vivo
In short: (§3)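 Awake rhesus monkeys imaged on a high-resolution research tomograph (HRRT) for 120 min after radioligand injection; images coregistered with composite MRI to define regions; time-activity curves generated and highest ratio of regional uptake to caudate uptake taken.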

Muscle tissue [13] = test: Biodistribution in Sprague-Dawley rat muscle at 300 uCi, iv after 60 mins; format: ADME, organism-based; conditions: in vivo, 1 h
Bone [14] = test: Biodistribution in Sprague-Dawley rat bone at 300 uCi, iv after 15 mins; format: ADME, organism-based, Bone element; conditions: in vivo, 0.25 h
Blood [15] = test: Biodistribution in Sprague-Dawley rat blood at 300 uCi, iv after 15 mins; format: ADME, organism-based; conditions: in vivo, 0.25 h
Kidney [16] = test: Biodistribution in Sprague-Dawley rat kidney at 300 uCi, iv after 5 mins; format: ADME, organism-based; conditions: in vivo
Heart [17] = test: Biodistribution in Sprague-Dawley rat heart at 300 uCi, iv after 5 mins; format: ADME, organism-based; conditions: in vivo
[18] = Ratio of drug uptake in pons to caudate of anesthetized rhesus monkey at 15 to 20 mCi after 85 mins postinjection by microPET; format: ADME, organism-based, Macaca mulatta; conditions: in vivo
In short: (§4)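 Anesthetized adult male rhesus monkeys scanned on a microPET P4 after 15–20 mCi of the 11C radioligand; emission collected continuously for 125 min, binned, time-activity curves from manually drawn anatomical ROIs; regional uptake divided by caudate uptake (caudate as NET-poor reference) at 85 min postinjection, at baseline.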

Lung [19] = test: Biodistribution in Sprague-Dawley rat lung at 300 uCi, iv after 60 mins; format: ADME, organism-based; conditions: in vivo, 1 h
[20] = Biodistribution in Sprague-Dawley rat testis at 300 uCi, iv after 5 mins; format: ADME, organism-based; conditions: in vivo
[21] = Ratio of drug uptake in thalamus to caudate of anesthetized rhesus monkey at 15 to 20 mCi after 85 mins postinjection by microPET; format: ADME, organism-based, Macaca mulatta; conditions: in vivo; in short: as §4
Spleen [22] = test: Biodistribution in Sprague-Dawley rat spleen at 300 uCi, iv after 15 mins; format: ADME, organism-based; conditions: in vivo, 0.25 h
Blood [23] = test: Biodistribution in Sprague-Dawley rat blood at 300 uCi, iv after 60 mins; format: ADME, organism-based; conditions: in vivo, 1 h
Pancreas [24] = test: Biodistribution in Sprague-Dawley rat pancreas at 300 uCi, iv after 60 mins; format: ADME, organism-based; conditions: in vivo, 1 h
Pancreas [25] = test: Biodistribution in Sprague-Dawley rat pancreas at 300 uCi, iv after 15 mins; format: ADME, organism-based; conditions: in vivo, 0.25 h
Bone [26] = test: Biodistribution in Sprague-Dawley rat bone at 300 uCi, iv after 5 mins; format: ADME, organism-based, Bone element; conditions: in vivo
[27] = Biodistribution in Sprague-Dawley rat testis at 300 uCi, iv after 60 mins; format: ADME, organism-based; conditions: in vivo, 1 h
Brain [28] = test: Biodistribution in Sprague-Dawley rat brain at 300 uCi, iv after 15 mins; format: ADME, organism-based; conditions: in vivo, 0.25 h
Muscle tissue [29] = test: Biodistribution in Sprague-Dawley rat muscle at 300 uCi, iv after 5 mins; format: ADME, organism-based; conditions: in vivo
Heart [30] = test: Biodistribution in Sprague-Dawley rat heart at 300 uCi, iv after 60 mins; format: ADME, organism-based; conditions: in vivo, 1 h
Blood [31] = test: Biodistribution in Sprague-Dawley rat blood at 300 uCi, iv after 5 mins; format: ADME, organism-based; conditions: in vivo
[32] = Biodistribution in Sprague-Dawley rat testis at 300 uCi, iv after 30 mins; format: ADME, organism-based; conditions: in vivo, 0.5 h
Brain [33] = test: Biodistribution in Sprague-Dawley rat brain at 300 uCi, iv after 5 mins; format: ADME, organism-based; conditions: in vivo
[34] = Ratio of drug uptake in pons to caudate of anesthetized rhesus monkey at 15 to 20 mCi pretreated with 0.125 mg/kg desipramine by microPET; format: ADME, organism-based, Macaca mulatta; parameters: dose 0.125 mg/kg; conditions: in vivo; in short: as §1
[35] = Ratio of drug uptake in midbrain to caudate of awaken rhesus monkey at 15 to 20 mCi after by PET method; format: ADME, Macaca mulatta; conditions: in vivo; in short: as §3
Brain [36] = test: Biodistribution in Sprague-Dawley rat brain at 300 uCi, iv after 30 mins; format: ADME, organism-based; conditions: in vivo, 0.5 h
Heart [37] = test: Biodistribution in Sprague-Dawley rat heart at 300 uCi, iv after 15 mins; format: ADME, organism-based; conditions: in vivo, 0.25 h
Pancreas [38] = test: Biodistribution in Sprague-Dawley rat pancreas at 300 uCi, iv after 5 mins; format: ADME, organism-based; conditions: in vivo
Liver [39] = test: Biodistribution in Sprague-Dawley rat liver at 300 uCi, iv after 30 mins; format: ADME, organism-based; conditions: in vivo, 0.5 h
Liver [40] = test: Biodistribution in Sprague-Dawley rat liver at 300 uCi, iv after 15 mins; format: ADME, organism-based; conditions: in vivo, 0.25 h
Spleen [41] = test: Biodistribution in Sprague-Dawley rat spleen at 300 uCi, iv after 5 mins; format: ADME, organism-based; conditions: in vivo
[42] = Biodistribution in Sprague-Dawley rat testis at 300 uCi, iv after 15 mins; format: ADME, organism-based; conditions: in vivo, 0.25 h
[43] = Ratio of drug uptake in cerebellum to caudate of awaken rhesus monkey at 15 to 20 mCi after by PET method; format: ADME, tissue-based, Macaca mulatta; conditions: in vivo
In short: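 Awake rhesus monkeys imaged on a high-resolution research tomograph for 120 min after injection of the ¹¹C tracer. Images coregistered with composite MRI to define regions of interest. Highest cerebellum-to-caudate uptake ratio read from the time-activity curves.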

Heart [44] = test: Biodistribution in Sprague-Dawley rat heart at 300 uCi, iv after 30 mins; format: ADME, organism-based; conditions: in vivo, 0.5 h
Lung [45] = test: Biodistribution in Sprague-Dawley rat lung at 300 uCi, iv after 30 mins; format: ADME, organism-based; conditions: in vivo, 0.5 h
Lung [46] = test: Biodistribution in Sprague-Dawley rat lung at 300 uCi, iv after 5 mins; format: ADME, organism-based; conditions: in vivo
[47] = Ratio of drug uptake in cerebellum to caudate of anesthetized rhesus monkey at 15 to 20 mCi after 85 mins postinjection by microPET; format: ADME, organism-based, Macaca mulatta; conditions: in vivo; in short: as §2
Liver [48] = test: Biodistribution in Sprague-Dawley rat liver at 300 uCi, iv after 60 mins; format: ADME, organism-based; conditions: in vivo, 1 h
Bone [49] = test: Biodistribution in Sprague-Dawley rat bone at 300 uCi, iv after 60 mins; format: ADME, organism-based, Bone element; conditions: in vivo, 1 h
Blood [50] = test: Biodistribution in Sprague-Dawley rat blood at 300 uCi, iv after 30 mins; format: ADME, organism-based; conditions: in vivo, 0.5 h
[51] = Ratio of drug uptake in thalamus to caudate of awaken rhesus monkey at 15 to 20 mCi after by PET method; format: ADME, Macaca mulatta; conditions: in vivo; in short: as §3
[52] = Ratio of drug uptake in midbrain to caudate of anesthetized rhesus monkey at 15 to 20 mCi pretreated with 0.125 mg/kg desipramine by microPET; format: ADME, organism-based, Macaca mulatta; parameters: dose 0.125 mg/kg; conditions: in vivo; in short: as §1
Kidney [53] = test: Biodistribution in Sprague-Dawley rat kidney at 300 uCi, iv after 15 mins; format: ADME, organism-based; conditions: in vivo, 0.25 h
Kidney [54] = test: Biodistribution in Sprague-Dawley rat kidney at 300 uCi, iv after 30 mins; format: ADME, organism-based; conditions: in vivo, 0.5 h
Spleen [55] = test: Biodistribution in Sprague-Dawley rat spleen at 300 uCi, iv after 60 mins; format: ADME, organism-based; conditions: in vivo, 1 h
Muscle tissue [56] = test: Biodistribution in Sprague-Dawley rat muscle at 300 uCi, iv after 30 mins; format: ADME, organism-based; conditions: in vivo, 0.5 h

Ratio [1]: 1.1
Ratio [2]: 1.43
Drug uptake (Spleen [3]): 1.13 % ID/g
Drug uptake (Brain [4]): 0.25 % ID/g
Drug uptake (Pancreas [5]): 0.77 % ID/g
Ratio [6]: 1.04
Drug uptake (Liver [7]): 0.28 % ID/g
Drug uptake (Bone [8]): 0.2 % ID/g
Drug uptake (Lung [9]): 6.92 % ID/g
Drug uptake (Kidney [10]): 0.31 % ID/g
Drug uptake (Muscle tissue [11]): 0.22 % ID/g
Ratio [12]: 1.13
Drug uptake (Muscle tissue [13]): 0.22 % ID/g
Drug uptake (Bone [14]): 0.37 % ID/g
Drug uptake (Blood [15]): 0.05 % ID/g
Drug uptake (Kidney [16]): 2.66 % ID/g
Drug uptake (Heart [17]): 3.43 % ID/g
Ratio [18]: 1.44
Drug uptake (Lung [19]): 1.98 % ID/g
Drug uptake [20]: 0.18 % ID/g
Ratio [21]: 1.3
Drug uptake (Spleen [22]): 1.79 % ID/g
Drug uptake (Blood [23]): 0.04 % ID/g
Drug uptake (Pancreas [24]): 0.63 % ID/g
Drug uptake (Pancreas [25]): 0.83
Drug uptake (Bone [26]): 0.48 % ID/g
Drug uptake [27]: 0.15 % ID/g
Drug uptake (Brain [28]): 0.72 % ID/g
Drug uptake (Muscle tissue [29]): 0.25 % ID/g
Drug uptake (Heart [30]): 0.62 % ID/g
Drug uptake (Blood [31]): 0.13 % ID/g
Drug uptake [32]: 0.19 % ID/g
Drug uptake (Brain [33]): 0.9 % ID/g
Ratio [34]: 1.13
Ratio [35]: 1.2
Drug uptake (Brain [36]): 0.55 % ID/g
Drug uptake (Heart [37]): 1.49 % ID/g
Drug uptake (Pancreas [38]): 1.59 % ID/g
Drug uptake (Liver [39]): 0.46 % ID/g
Drug uptake (Liver [40]): 0.77 % ID/g
Drug uptake (Spleen [41]): 3.5 % ID/g
Drug uptake [42]: 0.18 % ID/g
Ratio [43]: 0.93
Drug uptake (Heart [44]): 1.07 % ID/g
Drug uptake (Lung [45]): 3.63 % ID/g
Drug uptake (Lung [46]): 15.3 % ID/g
Ratio [47]: 1.25
Drug uptake (Liver [48]): 0.29 % ID/g
Drug uptake (Bone [49]): 0.17 % ID/g
Drug uptake (Blood [50]): 0.05 % ID/g
Ratio [51]: 1.25
Ratio [52]: 1.2
Drug uptake (Kidney [53]): 0.85 % ID/g
Drug uptake (Kidney [54]): 0.56 % ID/g
Drug uptake (Spleen [55]): 0.49 % ID/g
Drug uptake (Muscle tissue [56]): 0.22 % ID/g
Structure (SMILES): [11CH3]c1ccccc1O[C@@H](c1ccccc1)[C@@H]1CNCCO1
